In the library only some 2.3% were active in any assay of this set; here they are far more common.
SUMO1 PPI mod: SUMO1-SIM interaction modulation | 360,000 tested, 0.33% active | P63165 | inhibition, % at 20 µM | SUMO1 binding to a labelled peptide, TR-FRET, 1 h; in the data active means inhibition above about 37%
Target sequence (P63165 whole entry, looked up): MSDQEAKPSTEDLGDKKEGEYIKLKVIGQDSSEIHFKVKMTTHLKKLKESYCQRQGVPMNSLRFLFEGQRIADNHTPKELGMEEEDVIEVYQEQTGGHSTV
Scp1 inh: inhibitors of human Scp-1 phosphatase | Recombinant Scp1, phosphopeptide, malachite green phosphate absorbance | inhibition, % at 20 µM | 340,000 tested, 0.88% active | AID 493091;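 active means inhibition above about 50% at 20 µM, limit read from the data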;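 further: plate controls were DMSO wells with enzyme for no effect and wells lacking enzyme for full effect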
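System: truncated SCP-1 phosphatase (76-261aa); medium: Tris acetate buffer pH 5.5 with MgCl2 and Tween-20; incubation: 45 min room-temperature reaction, 5 min colour, 30 min stabiliser; compound: single 20 µM dose, 1% DMSO; reagent: Phosphorylated 17-residue peptide substrate; read-out: % inhibition at 20 µM; technique: colorimetric free-phosphate detection, absorbance 630 nm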
LMPTP inh: blocks human LMPTP phosphatase; P24666; recombinant LMPTP-A, OMFP fluorogenic substrate, fluorescence intensity; inhibition, % at 20 µM; 360,000 tested, 0.22% active; AID 651560;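 active means compounds that cut the enzyme signal by at least half of the control window in the single-dose screen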;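 further: plate controls were DMSO wells with enzyme plus substrate for no effect and substrate without enzyme for full effect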
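Buffer or medium: Bis-Tris pH 6.0, DTT, detergent; Assay system: LMPTP-A enzyme; Quantity: 0.625 nM enzyme; Detection: endpoint fluorescence intensity; Times: 50 min dark incubation at room temperature; Controls: substrate-only low control, DMSO enzyme-plus-substrate high control; Doses: single 20 µM dose; Read-out: percent inhibition versus substrate-only and uninhibited controls; Reagent: 400 µM OMFP.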
DNMT1 inh: DNMT1 (human) enzyme inhibition; P26358; DNMT1 molecular beacon, Hinp1I cleavage, fluorescence; inhibition (reported as % activation of signal), % at 10 µM; 360,000 tested, 0.83% active; in the data active means inhibition above about 50%
STEP block: STEP (human) phosphatase inhibition | inhibition, % at 20 µM | recombinant STEP, OMFP fluorogenic substrate, fluorescence | 360,000 tested, 0.25% active | P54829;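 active means inhibition at 20 µM, scaled per plate between control wells, above about 37%, limit read from the data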;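 further: 0% = DMSO with enzyme and substrate and 100% = substrate only without enzyme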
Target sequence (P54829 whole entry, looked up): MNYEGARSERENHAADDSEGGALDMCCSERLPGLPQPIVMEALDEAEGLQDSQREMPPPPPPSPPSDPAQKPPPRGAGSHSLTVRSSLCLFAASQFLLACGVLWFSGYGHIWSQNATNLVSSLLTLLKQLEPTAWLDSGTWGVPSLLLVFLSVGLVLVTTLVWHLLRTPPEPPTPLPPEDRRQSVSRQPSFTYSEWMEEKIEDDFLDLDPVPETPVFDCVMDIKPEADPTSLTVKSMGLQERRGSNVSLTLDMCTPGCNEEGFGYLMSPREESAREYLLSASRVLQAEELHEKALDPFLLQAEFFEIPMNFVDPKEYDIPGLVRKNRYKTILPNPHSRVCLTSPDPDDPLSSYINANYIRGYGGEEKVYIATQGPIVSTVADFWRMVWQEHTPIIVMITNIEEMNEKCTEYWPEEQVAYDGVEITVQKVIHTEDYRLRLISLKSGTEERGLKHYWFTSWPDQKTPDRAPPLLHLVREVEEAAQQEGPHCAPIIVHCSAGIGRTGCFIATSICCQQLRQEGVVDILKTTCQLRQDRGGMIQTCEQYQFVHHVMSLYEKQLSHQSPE
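medium = Bis-Tris buffer pH 6.0, 2.5 mM DTT, 0.005% Tween 20 | test system = STEP (striatal-enriched tyrosine phosphatase) enzyme, cell-free | measure = normalized % inhibition | compound dosing = 20 µM, 1% DMSO | also added = 25 µM OMFP | schedule = reaction 20 min, ambient temperature | measured by = fluorescence read at 480 nm ex / 540 nm em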
NadD block: NadD (S. aureus) enzyme inhibition; purified NadD enzyme, colorimetric absorbance read-out; inhibition, % at 20 µM; 360,000 tested, 0.78% active; AID 602399; in the data active means inhibition above about 26%
NadD inh conf: NadD (S. aureus) inhibition, single concentration confirmation; shares compounds with NadD block; inhibition, % at 20 µM; purified S. aureus NadD, colorimetric enzyme assay; 2,000 tested, 13% active; in the data active means inhibition mostly above about 42%, no sharp cut-off; inactive means mostly below about 42%
* marks the source's active call; other numbers are inactive results; nt = no result shown.

SMILES | SUMO1 PPI mod | Scp1 inh | LMPTP inh | DNMT1 inh | STEP block | NadD block | NadD inh conf
CCOC(=O)c1c(NC(=O)CSC2=NN3CCCC(=O)N=C3S2)sc2c1CCCCC2 | -5 | -12 | 4 | -6 | 0 | -1 | nt
O=C(NN=C1CCCC1)c1[nH]c2ccc(Br)cc2c1-c1ccccc1 | nt | -4 | nt | nt | nt | nt | nt
O=C(O)CCN=CC1=C(O)CC(c2ccccc2)CC1=O (configuration not stated) | 1 | 14 | -2 | -1 | 0 | -7 | nt
O=S(=O)(Nc1nccs1)c1ccc(Nc2nnc(-c3ccccc3)c3ccccc23)cc1 | 12 | 9 | 4 | 9 | 1 | 64* | 62*
Cc1cccc(/C=N/NC(=O)Cc2ccc(Cl)cc2)c1O | 8 | -6 | 2 | 2 | 2 | -13 | nt
CC(C)n1cc(/C=N\NC(=O)c2cc3c(ccc4ccccc43)o2)c2ccccc21 | -7 | -4 | -1 | -6 | -3 | 33* | 2
CC1CCCCC12NC(=O)N(CC(=O)Nc1sccc1C(N)=O)C2=O (configuration not stated) | 3 | -4 | 4 | 2 | 2 | 2 | nt
Cc1ccccc1C(=O)Nc1nc(-c2cccnc2)cs1 | 12 | 3 | 11 | -12 | 6 | 30* | 14
CCOc1ccc2oc(C(=O)OCC(=O)N(CC(C)C)c3c(N)n(Cc4ccccc4)c(=O)[nH]c3=O)c(C)c2c1 | 4 | -6 | -18 | -2 | -14 | 40* | 34
Cc1ccc(C(=O)Nc2cccc([N+](=O)[O-])c2)cc1S(=O)(=O)Nc1ccc(NC(=O)c2ccccc2)cc1 | 1 | -9 | 4 | -24 | -3 | 42* | 38*
CCOc1ccc(S(=O)(=O)Nc2nc3ccccc3nc2-n2ccc(=NC(=O)c3cccs3)cc2)cc1 | -12 | 11 | 5 | 5 | -5 | 26* | 4
O=c1cc(CN2CCN(C/C=C/c3ccccc3)CC2)c2cc(O)c(-c3ccccc3)cc2o1 | 1 | -8 | 4 | -3 | 14 | 39* | -9
CC(C)C[C@H]1CNC(=S)N1C[C@H]1CCCN1C[C@H](Cc1ccc(O)cc1)N1C[C@H](Cc2ccc(O)cc2)N(CC2CCCCCC2)C1=S | 9 | nt | 4 | -40 | 4 | 44* | 17
CCOc1ccc(S(=O)(=O)NCCCN2CCCC2=O)cc1 | 0 | -1 | 0 | 6 | -1 | 3 | nt
COc1cc(OC)c(N(C)S(=O)(=O)c2cccc(C(=O)Nc3nnc(C4CC4)s3)c2)cc1Cl | 30 | -16 | -1 | 2 | 2 | 32* | 6
N#Cc1c(N2CCN(c3ccc(F)cc3)CC2)nc(N)c2c(N)nc3c(c12)CC(=O)N3C1CC1 | 18 | -2 | 4 | -21 | 9 | 44* | 15
CC(C)(O)c1ccccc1CC[C@@H](SCC1(CC(=O)O)CC1)c1cccc(/C=C/c2ccc3ccc(Cl)cc3n2)c1 | 15 | 4 | 2 | -10 | -2 | 51* | 56*
COc1cc(NS(=O)(=O)c2ccc(N/C=C(\C#N)c3nc4cc(Cl)ccc4o3)cc2)nc(OC)n1 | 9 | -15 | 1 | -3 | 3 | 39* | 38
O=C(N/N=C/c1ccccn1)c1[nH]c2ccc([N+](=O)[O-])cc2c1-c1ccccc1 | -10 | -1 | 4 | -7 | 1 | 67* | 38
Cc1ccccc1[C@H](NC1c2ccccc2C=Cc2ccccc21)P(=O)(c1ccccc1)c1ccccc1 | 3 | nt | 14 | nt | nt | 31* | 38
Cc1cc[n+]2cc(-c3cccc([N+](=O)[O-])c3)c(-c3cccc([N+](=O)[O-])c3)cc2c1 | -12 | -4 | 14 | 32 | -2 | 32* | 6
CCOc1cc(/C=N/NC(=O)Cc2ccc(C(F)(F)F)cc2[N+](=O)[O-])c(Br)cc1OC | -1 | 0 | 0 | 21 | -1 | 12 | nt
O=C(CSc1nc2ccccc2s1)N1N=C(c2cccs2)CC1c1ccc(F)cc1 (configuration not stated) | 1 | -10 | 5 | -3 | 2 | 0 | nt
O=C(C=Cc1ccco1)c1ccco1 | 1 | 13 | 2 | 11 | 7 | 4 | nt
Cc1ccc(-c2cc(C(F)F)n3ncc(C(=O)Nc4c(C)nn(Cc5ccccc5Cl)c4C)c3n2)cc1 | -3 | 0 | 8 | -7 | 11 | 33* | -2
SMILES | SUMO1 PPI mod | Scp1 inh | LMPTP inh | DNMT1 inh | STEP block | NadD block | NadD inh conf
Cc1cc(=O)oc2cc(OCc3ccc(C(=O)OCC(=O)Nc4ccc(N(C)C)cc4)cc3)ccc12 | 3 | 2 | 3 | 39 | 8 | 35* | 5
CC(C)C[C@H]1CN([C@@H](Cc2ccc(O)cc2)CN2CCC[C@H]2CN2C(=O)C(=O)NC[C@@H]2Cc2ccccc2)C(=O)C(=O)N1CC1CCCCCC1 | 9 | nt | 2 | nt | nt | 30* | 35
CC(=O)N1CCCc2cc(S(=O)(=O)N3CCCC3)ccc21 | -4 | 9 | -2 | 3 | -2 | -1 | nt
CSCCC(c1nc2ccccc2[nH]1)n1c(=O)c(-c2ccco2)nc2ccccc21 (configuration not stated) | -14 | nt | 0 | nt | nt | nt | nt
Cc1c(NC2(C#N)CCCCC2)c(=O)n(-c2ccccc2)n1C | 1 | 5 | 2 | -3 | 0 | 3 | nt
Cc1ccccc1N(CC(=O)NCC1CCCO1)C(=O)CNS(=O)(=O)c1ccc(F)cc1 (configuration not stated) | -2 | -2 | 0 | -1 | -1 | -4 | nt
CC(=O)Oc1ccc(Cl)cc1/C=C/c1ccc2ccccc2n1 | -6 | 18 | 3 | -5 | -2 | 3 | nt
CC(C)C[C@H]1CN([C@@H](Cc2ccc(O)cc2)CN2CCC[C@@H]2CN2C(=S)NC[C@@H]2Cc2ccccc2)C(=S)N1CC1CCCCCC1 | -1 | nt | 3 | -16 | 4 | 20 | nt
COc1cc2oc(=O)cc(CN3CCN(c4ccccc4F)CC3)c2cc1Cl | 2 | nt | 2 | 12 | -4 | 39* | 22
COc1ccc(OC)c(NC(=O)CN(Cc2ccc(F)cc2)C2CCCCC2)c1 | 7 | -2 | 5 | 4 | -2 | 4 | nt
COc1ccc(NC(=O)N(C)C[C@H]2Oc3ccc(NC(=O)Nc4c(C)noc4C)cc3C(=O)N([C@H](C)CO)C[C@H]2C)cc1 | 5 | 7 | -1 | 1 | -3 | 2 | nt
Cc1ccc(NC(=O)c2sc3nc4c(c(-c5ccco5)c3c2N)CCC4)cc1 | 9 | -5 | 1 | -14 | 1 | 31* | -3
COc1ccc(C(=O)/C=C/Nc2ccc(S(=O)(=O)Nc3cc(OC)nc(OC)n3)cc2)c(OC)c1 | -6 | 1 | 1 | -4 | 6 | 32* | 43
N#C/C(=C\c1ccc(OCc2ccccc2)cc1)C(=O)Nc1nc2c(s1)CCN(Cc1ccccc1)C2 | -1 | 5 | 5 | 34 | 0 | 29 | nt

Screening data deposited in PubChem by Sanford-Burnham Center for Chemical Genomics.
